Screens as filed in PubChem.
B2AR ag = agonists of human beta-2 adrenergic receptor inducing internalization; response, % (test concentration not listed); AID 504454; actives 0.43% (n = 340,000); Am2.2-beta2AR cells, FAP receptor internalization, flow cytometry; P07550;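 active = response above a set limit, near 3 SD of response in nonfluorescent compounds, cut at about 42% in these data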
MC4R antagonist = blocks human MC4R cAMP signaling. P32245. MC4R-expressing cells, MTII-stimulated cAMP, LANCE TR-FRET. inhibition, % at 6.5 µM. actives 0.48% (n = 360,000). AID 540295;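 active = inhibition above its plate's cutoff, the mean of tested wells on that plate plus 3 SD, cut at about 29% in these data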;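 also: 0% = Melanotan II alone and 100% = Melanotan II plus saturating MCL0020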
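Material: U2OS-MC4R stable cell line | Reagent: Melanotan II challenge after compound preincubation | Doses: One concentration, 6.5 µM nominal | Incubation: 30-min compound preincubation, 1-h Melanotan II challenge, 1-h detection, room temperature | Signal: TR-FRET cAMP assay | Replicates: One well per compound, no replicates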
TAAR1 ag = agonists of human TAAR1. Q96RJ0. CHO RD-HGA16 TAAR1, Fluo-8 calcium fluorescence; vehicle wells 0%, saturating PEA agonist 100%. activation, % at 3 µM. actives 0.99% (n = 360,000);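 active = activation above the mean activation of all test compounds in the run plus 3 SD, cut at about 38% in these data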
Target sequence (Q96RJ0 whole entry, looked up): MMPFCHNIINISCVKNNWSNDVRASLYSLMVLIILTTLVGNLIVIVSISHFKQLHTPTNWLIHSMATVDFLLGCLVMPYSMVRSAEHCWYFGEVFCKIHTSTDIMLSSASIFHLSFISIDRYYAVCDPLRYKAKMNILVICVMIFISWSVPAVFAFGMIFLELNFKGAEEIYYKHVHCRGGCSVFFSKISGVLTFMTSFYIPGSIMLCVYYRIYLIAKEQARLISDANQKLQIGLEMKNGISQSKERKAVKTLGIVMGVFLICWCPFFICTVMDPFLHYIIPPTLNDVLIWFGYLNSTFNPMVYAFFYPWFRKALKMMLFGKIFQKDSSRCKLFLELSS
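System: CHO-derived RD-HGA16 cells with stable Gα16 and human TAAR1. Times: 17-24 h plating, Fluo-8 75 min 37 °C, 30 min RT. Measured by: calcium-sensitive Fluo-8 signal, excitation 470-495, emission 515-575 nm. Read-out basis: % activation relative to PEA EC100 response. Control set: DMSO and PEA EC100. Repeats: no replicates (n 1).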
MC4R barr agon = human MC4R agonism via beta-arrestin; P32245; U2OS MC4R beta-arrestin complementation, luminescence; percent of melanotan II response, DMSO zero; activation, % at 8.9 µM; actives 0.98% (n = 360,000); AID 540308;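 active = activation above a per-plate cutoff, the mean activation of sample wells on that plate plus 3 SD, cut at about 8% in these data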
TAAR1 antag = human TAAR1 antagonism. Q96RJ0. CHO RD-HGA16 TAAR1, Fluo-8 calcium fluorescence, antagonist. inhibition, % at 3 µM. actives 1.5% (n = 360,000). AID 624466;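 active = inhibition above a per-plate cutoff, the mean inhibition of test compounds on that plate plus 3 SD, cut at about 49% in these data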;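 also: 0% = DMSO plus EC80 beta-PEA response and 100% = DMSO alone without agonist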
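Assay system: CHO-derived RD-HGA16 cells stably expressing human TAAR1 plus Gα16. Timing: 140 s kinetic read after compound, 140 s after agonist. Technique: kinetic Fluo-8 calcium fluorescence measurement. Measure: % inhibition of agonist calcium response.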
HTR2A ag = activates the mouse 5-HT2A serotonin receptor; P35363; CHO-K1 mHTR2A beta-arrestin complementation, luminescence; percent of 30 µM serotonin response; activation, % at 7.6 µM; actives 0.66% (n = 360,000); AID 624169;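 active = activation above a run cutoff, the mean activation of all tested compounds plus 3 SD, cut at about 14% in these data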;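 also: 0% = plate median of compound wells and 100% = 30 µM serotonin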
MC4R barr ag = human MC4R beta-arrestin agonism confirmation; actives 31% (n = 2,400); AID 602192; activation, % at 8.9 µM; U2OS MC4R beta-arrestin recruitment, luminescence; scaled DMSO 0%, Melanotan II 100%; shares compounds with MC4R barr agon;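 active = mean activation across replicates above the hit cutoff set in the earlier primary screen, cut at about 8% in these data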
MOR-DOR barr ag = counter-screen for MC4R agonists: agonists of mu-delta opioid heterodimer. shares compounds with MC4R barr agon. U2OS PathHunter beta-arrestin, beta-gal luminescence; percent of deltorphin B response, DMSO zero. activation, % at 9.2 µM. actives 5.8% (n = 2,400). AID 602194;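 active = mean activation across replicates exceeds the hit threshold derived in the earlier primary screen, cut at about 18% in these data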;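 also: 100% = deltorphin B at 0.9 µM final and 0% = DMSO alone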
An asterisk follows results filed as active; · = no result shown. The list is not random: actives were taken first. Their share in the collection is about 4.3%.

SMILES	B2AR ag	MC4R antagonist	TAAR1 ag	MC4R barr agon	TAAR1 antag	HTR2A ag	MC4R barr ag	MOR-DOR barr ag
CCOC(=O)c1c(NC(=O)Cn2nc(C(F)(F)F)cc2C)sc(C)c1C	3	1	5	15*	4	3	6	14
Cc1nnc(SCC(=O)N2CC(=O)Nc3ccccc32)s1	-8	3	8	0	10	2	·	·
Cc1nn(Cc2ccc(F)cc2)c2sc(C(=O)Nc3nccs3)cc12	-17	3	9	13*	18	-4	2	5
CS(=O)(=O)N1CCN(C(=O)c2cc(-c3cccnc3)nc3ccc(Br)cc23)CC1	-1	11	18	0	46	9	·	·
CSc1cccc(NC(=O)CCCOc2cc(=O)n(C)c3ccccc23)c1	·	-11	2	0	-17	-5	·	·
Cc1ccc(OC(=O)c2cccc([N+](=O)[O-])c2)c(-n2nc3ccccc3n2)c1	-3	8	4	14*	-19	0	-3	3
Cc1ccc(NC(=O)c2sc(N)nc2-c2ccc([N+](=O)[O-])cc2)cc1C	-4	1	1	11*	6	0	4	7
Cc1ccccc1-c1nc(-c2ccc(NC(=O)c3ccc4c(c3)OCO4)cc2)no1	7	15	0	23*	16	0	17*	4
CNC(=S)Nc1cc(C)ccc1OC(F)F	-2	-5	7	-5	7	-10	·	·
CC(C)(C)c1ccc(OCC(O)CN2CCN(c3ccccn3)CC2)cc1 (centres undefined)	5	1	5	2	-11	6	·	·
COc1ccc(-c2cn3c(C)c(C(=O)Nc4ccncc4)sc3n2)cc1	19	-1	9	-1	35	2	·	·
CC1CC(C)CN(S(=O)(=O)c2cc3c4c(c2)CCC(=O)N4CCC3)C1 (centres undefined)	11	0	6	-2	-6	2	·	·
COc1ccc(N2C(=O)c3n[nH]c(C)c3C2c2ccccc2)cc1 (centres undefined)	·	·	0	·	-16	·	·	·
COc1ccc(NC(=O)c2cc(C3CCCCN3S(=O)(=O)c3ccc(F)cc3F)on2)c(C)c1 (centres undefined)	·	20	3	-1	13	-2	·	·
COc1ccc(OCCn2cc(/C=C(\C#N)C(=O)NCc3ccco3)c3ccccc32)cc1	0	-6	1	50*	43	11	52*	30*
COC(=O)CC(=O)CC(NS(=O)(=O)c1ccc(C)cc1)c1ccccc1 (centres undefined)	·	·	1	·	-17	·	·	·
COc1ccc(CN(C)C[C@H]2OCc3cnnn3CCCC(=O)N([C@H](C)CO)C[C@@H]2C)cc1	·	4	2	-1	-4	-2	·	·
CCn1c(CC(=O)Nc2ccccc2F)nnc1SCC(=O)NC1=NCCS1	·	15	12	-2	-32	-2	·	·
CCCc1cc(=O)oc2c(C)c(OCC(=O)Nc3ccc(CN4CCOCC4)cc3)ccc12	3	-2	4	16*	3	0	-1	2
CN(C)CCOc1ccc(-c2c(-c3ccsc3)sc3ccccc23)cc1	19	12	24	13*	29	-4	23*	9
CCOC(=O)CC(=O)CSc1nc(-c2ccc3c(c2)OCO3)cc(C(F)(F)F)c1C#N	-85	28	·	25*	·	0	8.9*	5
CCc1cccc(NC(=O)Cn2c(=O)c3cccn3c3ccccc32)c1	3	-3	1	11*	-3	3	5	8
CC(C)C1C(=O)N(Cc2cn(CCC3OCCO3)nn2)CCS(=O)(=O)N1Cc1ccc(-c2ccccc2Cl)cc1 (centres undefined)	·	·	3	·	21	-3	·	·
O=C(CSc1nc2ccccc2s1)Nc1ccc2c(c1)oc1ccccc12	-3	4	1	17*	-5	5	5	4
